The entries come from a sample that favours hits as a whole.
Lung fibro prol: antiproliferative effect on LL 47 fibroblasts – human, LL 47 cells, CellTiter-Glo luminescence, primary screen; actives 1.1% (n = 85,000); AID 719, 2007; LL 47 human lung fibroblast viability, ATP luminescence; hits give low values; viability, % at 10 µM;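 active = viability at or below 50% in the single dose screen; inactive = viability above 50%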;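 note: compound exposure lasted 72 h before the ATP readout; 100% = median luminescence of untreated cell-only wells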
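material = human LL 47 lung fibroblast cells | dosing = compounds added from tenfold dosing solution, 0.1% DMSO final | timing = overnight cell rest, 72 h compound treatment at 37 °C | measured by = CellTiter-Glo luminescence measuring cellular ATP | evaluation = % viability versus median cells-only luminescence | control set = cell-only wells, no compound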
HCT116 PTEN-null: growth suppression of PTEN-null HCT116, primary screen, cell-based, CellTiter-Glo; HCT116 PTEN-null viability, 60 h; hits give low values; viability, % at 10 µM; actives 1.2% (n = 140,000); AID 827, 2007;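 active = viability at or below a set limit, 4 SD under the median of all tested compounds, cut at about 3.7% in these data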;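 note: PTEN knockout HCT116 line with beta catenin targeted HCT116 as companion control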
HUVEC prolif 384: inhibitors of HUVEC proliferation, primary screen, cell-based, 384-well. actives 1.1% (n = 86,000). CellTiter-Glo luminescence, 72 h; hits give low values. AID 648, 2007. viability, % at 10 µM (by protocol);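 active = viability at or below 30%; inactive = viability above 30%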;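 note: 100% = median luminescence of DMSO-only cell control wells on each plate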
bCat KO growth: primary screen for growth suppressors in beta-catenin knockout HCT116 cells (colon tumor, human) | HCT116 beta-catenin knockout viability, CellTiter-Glo, 60 h; hits give low values | viability, % at 10 µM | actives 1.5% (n = 140,000) | AID 818, 2007;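 active = viability at or under a set limit, the compound median less 4 SD, cut at about 6% in these data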;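 note: 0% = Hyamine 1622 control at 20 µM and 100% = untreated cell control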
H69AR inhibit: proliferation blockers of H69AR lung cancer cells, primary screen, cell-based, human, 86K library | H69AR lung tumor viability, ATP luminescence, 72 h; hits give low values | viability, % at 10 µM | actives 6% (n = 85,000);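 active = viability at or below 40%; inactive = viability above 40%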;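 note: multidrug resistant small cell line overexpressing MRP-1 efflux transporter; 100% = mean luminescence of untreated control wells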
The depositor's hits bear a star; x = not tested or not shown.

SMILES	Lung fibro prol	HCT116 PTEN-null	HUVEC prolif 384	bCat KO growth	H69AR inhibit
Cc1ccc(N2C(=O)C3C4C=CC(CNC(=S)Nc5cccc(Cl)c5)(O4)C3C2=O)cc1 (centres undefined)	x	87	x	91	x
c1cnn(-c2nc(N3CCOCC3)nc(N3CCOCC3)n2)c1	49*	66	58	61	77
O=C(CSc1ccccc1)NCCSCc1ccccc1	x	95	x	90	x
COc1cc([C@@H]2c3cc4c(cc3[C@H](O)[C@H]3COC(=O)[C@H]23)OCO4)cc(OC)c1OC	53	13	46	15	36*
COc1ccc(NC(=O)c2cc(-c3ccccc3)oc2C)cc1	x	98	x	101	x
COc1ccc(-n2nc(C(=O)Nc3ccc4c(c3)OCO4)c3c4ccccc4n(C)c3c2=O)cc1	93	x	88	x	85
COc1ccc(-c2nnnn2-c2ccccc2OC)cc1	82	42	72	43	22*
CCc1c(C)nc2cc(-c3ccc(OC)c(OC)c3)nn2c1N1CCCC1	90	29	64	53	38*
Cc1cc(N)n2ncc(-c3ccc(Cl)cc3)c2n1	46*	52	36	55	42
O=C1CSC(=S)N1c1cccnc1	103	100	94	110	101
NS(=O)(=O)c1ccc(NC(=S)Nc2ccc(F)c(F)c2)cc1	x	84	x	89	x
Cc1c(/C=C(\C#N)c2nn(-c3ccccc3)c(N)c2C#N)c2ccccc2n1Cc1ccc(F)cc1	65	57	36	59	9.6*
CCn1c(SCC(=O)Nc2nc(C)cs2)nnc1C(NC(=O)c1ccccc1Cl)C(C)C (centres undefined)	99	93	94	95	38*
CCn1c(SCC(=O)Nc2cc(C)on2)nc2sc3c(c2c1=O)CCCC3	15*	2.3*	78	14	7.1*
COC(=O)C1=C(NC(=O)COc2ccc(Cl)cc2Cl)CCS1	x	91	x	96	x
Cc1ccccc1OCc1nnc(SCC(=O)Nc2ccc3c(c2)oc2ccccc23)n1C	61	98	60	92	21*
C=CCOC(=O)C(C#N)c1nc2ccccc2nc1N1CCC(C(=O)OCC)CC1 (centres undefined)	97	78	91	86	39*
CCOc1ccc(CNc2ccc(N3CCCC3)cc2)cc1	84	6	90	4.5*	1.8*
COc1cccc(C(=O)N/N=C(/c2ccccc2)c2ccccn2)c1	x	1.9*	x	5.0*	x
CCOC(=O)C1CCCN(C(=O)C2CCN(Cc3nc(-c4ccc(Cl)cc4)oc3C)CC2)C1 (centres undefined)	103	x	87	x	74
COC(=O)CSC1=NS(=O)(=O)c2ccccc21	69	99	80	103	37*
Clc1cccc(-c2nnc3sc(-c4ccccc4)nn23)c1	104	x	102	x	85
Cc1cc(C)nc(NC(=O)c2cc([N+](=O)[O-])cc([N+](=O)[O-])c2)n1	x	94	x	92	x
COc1cc(/C=N/c2oc(-c3ccccc3)cc2C#N)ccc1O	x	105	x	95	x
COc1cc(OC)c(OC)cc1/C=N/Nc1ncnc2c1[nH]c1ccccc12	x	5	x	4.2*	x
SMILES	Lung fibro prol	HCT116 PTEN-null	HUVEC prolif 384	bCat KO growth	H69AR inhibit
CCOC(=O)C1=C(C)Nc2ncnn2C1/C=C/c1ccccc1 (centres undefined)	75	73	81	81	23*
COc1ccc(OC)c(C2=NOC(C(=O)NCc3ccco3)C2)c1 (centres undefined)	95	64	80	72	33*
CCOC(=O)c1cnc(SCC(=O)Nc2cc(OC)cc(OC)c2)nc1N	89	85	88	80	81
O=C(COc1ccccc1)Nc1nc2ccccc2[nH]1	99	99	102	99	102
CC(=O)c1cccc(S(=O)(=O)NC2CC2)c1	x	92	x	97	x
NS(=O)(=O)c1ccc(N2N=C(c3ccccc3)CC2c2cccc(F)c2)cc1 (centres undefined)	x	55	x	63	x
N#CC1=C(N)Oc2cc(N)ccc2C1C1CCCCC1 (centres undefined)	58	25	58	29	24*
O=c1[nH]c(=O)n(-c2ccccc2)c2c1C(C(F)(F)F)(C(F)(F)F)N=C(CCC1CCCCC1)N2	x	61	x	73	x
CCOc1ccccc1NC(=O)CN(c1cc(C)cc(C)c1)S(=O)(=O)c1c(C)noc1C	93	86	91	95	73
CCN(CC)CCNC(=O)c1cc2c(-c3ccc(Cl)cc3)nn(C)c2s1	21*	1.1*	2.8*	1.5*	2.5*
COC(=O)c1c(C)n(-c2ccc(OC)cc2)c2ccc(O)cc12	79	43	18*	91	18*
CC(C)(C)n1[nH]c2c3c(ccc2c1=O)C(=O)c1ccccc1C3=O	59	8	3.3*	7	60
Cc1ccc(-c2nnc3ccc(SCC(=O)N4CCCc5ccccc54)nn23)cc1	x	62	x	68	x
CCOc1ncccc1C(=O)NCCN1C(=O)S/C(=C/c2cccs2)C1=O	x	97	x	89	x
C=CCn1c(SCC(=O)Nc2ccccc2OC)nnc1-c1ccco1	91	71	84	69	87
Cc1ccc(-c2nc3cnccn3c2Nc2ccc3c(c2)OCCO3)o1	98	100	96	93	65
COc1ccc(N2CCN(Cc3cc(=O)oc4cc(-c5ccccc5)c(O)cc34)CC2)cc1	7.6*	6	32	14	3.1*
CCOC(=O)C1=C(N)Oc2c(oc(CO)cc2=O)C1c1ccc(F)cc1 (centres undefined)	97	95	92	98	81
Cc1ccc(S(=O)(=O)N(CCC#N)C2CCCCC2)c2nsnc12	x	92	x	86	x
O=S(=O)(CCSc1ccccn1)c1nc2ccccc2s1	43*	53	37	35	1.9*
CC(C)OC(=O)/C(=C/c1cccnc1)NC(=O)c1ccccc1	x	85	x	93	x
Cc1ncc(CCl)c2c1OC(C)(C)OC2	97	96	79	100	2.8*
CCOC(=O)C1=C(C)Nc2nc3ccccc3n2C1c1ccccc1 (centres undefined)	76	89	80	97	11*
c1ccc(-c2cc(-c3nc(-c4cccnc4)no3)c3ccccc3n2)cc1	107	x	83	x	12*
C=C(C(=O)c1ccccc1)C(C)CC(=O)c1ccccc1 (centres undefined)	x	1.5*	x	2.1*	x
O=C(NC1(C(F)(F)F)NC(=O)N(Cc2ccccc2)C1=O)c1cccs1 (centres undefined)	102	x	99	x	98
COCCCNc1ncnc2c1cnn2-c1ccc(C)cc1C	x	95	x	98	x
COc1ccc(OCC(=O)NC(=S)Nc2ccccc2F)cc1	x	98	x	93	x
